Assay results taken from ChEMBL document CHEMBL2203175, “Discovery and optimization of sulfonyl acrylonitriles as selective, covalent inhibitors of protein phosphatase methylesterase-1” (J Med Chem, 2011).
Activity calls are given as the source filed them.

Legend:
Assay type in all cases: cell-based
Conditions in all cases: HEK-293T
[1] = target: Testis-expressed protein 30 (Homo sapiens) (UniProt Q5JUR7); assay: Inhibition of C13orf27 binding to FP-biotin in [12C][14N]-lysine, arginine and [13C6][15N2]-lysine, arginine labeled HEK293T cells at 20 uM after 1 hr by isotopic activity-based protein profiling-MudPIT assay
Testis-expressed protein 30 (Homo sapiens), sequence (Q5JUR7 whole entry): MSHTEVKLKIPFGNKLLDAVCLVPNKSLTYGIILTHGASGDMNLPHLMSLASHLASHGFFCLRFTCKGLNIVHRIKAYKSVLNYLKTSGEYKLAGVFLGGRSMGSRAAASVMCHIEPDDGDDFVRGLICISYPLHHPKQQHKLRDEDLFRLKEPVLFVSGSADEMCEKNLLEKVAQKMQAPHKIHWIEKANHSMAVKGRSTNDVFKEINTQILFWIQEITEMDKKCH
Outline: (§1)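 SILAC HEK 293T: light cells (12C14N-Lys/Arg) treated with compound, heavy cells (13C6 15N2-Lys/Arg) with DMSO, 1 h at 37 °C. Proteomes were mixed 1:1 (0.5 mg each) and labeled with FP-biotin (5 μM, 1 h, 25 °C), then streptavidin-enriched, digested on bead with trypsin, and run by MudPIT. Light/heavy ratios were normalized to a DMSO/DMSO control. Only SHs with ≥2 quantifiable peptides were kept; mean ± SEM across peptides.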

[2] = target: Calcium-independent phospholipase A2-gamma (Homo sapiens) (UniProt Q9NP80); assay: Inhibition of PNPLA8 binding to FP-biotin in [12C][14N]-lysine, arginine and [13C6][15N2]-lysine, arginine labeled HEK293T cells at 20 uM after 1 hr by isotopic activity-based protein profiling-MudPIT assay; outline: as §1
Calcium-independent phospholipase A2-gamma (Homo sapiens), sequence (Q9NP80 whole entry): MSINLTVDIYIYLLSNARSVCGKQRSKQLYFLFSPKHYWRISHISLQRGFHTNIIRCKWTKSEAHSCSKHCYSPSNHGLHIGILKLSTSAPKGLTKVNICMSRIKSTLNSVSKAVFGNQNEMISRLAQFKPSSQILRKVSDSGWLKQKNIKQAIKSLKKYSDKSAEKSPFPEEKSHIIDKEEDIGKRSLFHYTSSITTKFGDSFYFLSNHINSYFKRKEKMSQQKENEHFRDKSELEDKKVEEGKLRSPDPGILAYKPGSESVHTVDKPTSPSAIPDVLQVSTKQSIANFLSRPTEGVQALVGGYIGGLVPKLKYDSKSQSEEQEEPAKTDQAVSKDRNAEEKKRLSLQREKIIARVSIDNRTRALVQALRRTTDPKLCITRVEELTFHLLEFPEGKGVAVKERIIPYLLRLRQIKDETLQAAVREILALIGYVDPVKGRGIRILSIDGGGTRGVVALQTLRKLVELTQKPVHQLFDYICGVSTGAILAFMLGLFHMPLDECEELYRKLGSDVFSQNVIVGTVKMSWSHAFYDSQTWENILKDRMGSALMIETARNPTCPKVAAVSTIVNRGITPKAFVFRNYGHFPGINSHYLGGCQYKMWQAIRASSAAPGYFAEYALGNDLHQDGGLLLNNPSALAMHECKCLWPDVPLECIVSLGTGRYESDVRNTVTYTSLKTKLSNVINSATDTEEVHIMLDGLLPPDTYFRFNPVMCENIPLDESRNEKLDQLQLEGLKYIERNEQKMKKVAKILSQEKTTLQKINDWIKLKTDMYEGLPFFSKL

[3] = target: Lysosomal protective protein (Homo sapiens) (UniProt P10619); assay: Inhibition of CTSA binding to FP-biotin in [12C][14N]-lysine, arginine and [13C6][15N2]-lysine, arginine labeled HEK293T cells at 20 uM after 1 hr by isotopic activity-based protein profiling-MudPIT assay; outline: as §1
Lysosomal protective protein (Homo sapiens), sequence (P10619 29-326 limits assumed): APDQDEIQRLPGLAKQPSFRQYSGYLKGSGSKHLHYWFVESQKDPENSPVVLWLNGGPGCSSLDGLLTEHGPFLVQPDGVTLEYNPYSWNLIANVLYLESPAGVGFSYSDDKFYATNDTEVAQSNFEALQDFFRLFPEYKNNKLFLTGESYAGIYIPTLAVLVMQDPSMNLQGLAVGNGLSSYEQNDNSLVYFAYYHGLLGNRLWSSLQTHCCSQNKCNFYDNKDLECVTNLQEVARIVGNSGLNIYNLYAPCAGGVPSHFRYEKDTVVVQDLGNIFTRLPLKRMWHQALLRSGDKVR
Lysosomal protective protein (Homo sapiens), sequence (P10619 327-480 limits assumed): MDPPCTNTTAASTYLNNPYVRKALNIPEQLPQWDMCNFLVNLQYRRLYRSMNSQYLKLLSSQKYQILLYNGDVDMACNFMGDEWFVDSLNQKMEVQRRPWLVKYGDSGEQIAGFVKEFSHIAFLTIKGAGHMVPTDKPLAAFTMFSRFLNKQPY

[4] = target: Dipeptidyl peptidase 9 (Homo sapiens) (UniProt Q86TI2); assay: Inhibition of DPP9 binding to FP-biotin in[12C][14N]-lysine, arginine and [13C6][15N2]-lysine, arginine labeled HEK293T cells at 20 uM after 1 hr by isotopic activity-based protein profiling-MudPIT assay; outline: as §1
[5] = target: S-formylglutathione hydrolase (Homo sapiens) (UniProt P10768); assay: Inhibition of ESD binding to FP-biotin in [12C][14N]-lysine, arginine and [13C6][15N2]-lysine, arginine labeled HEK293T cells at 20 uM after 1 hr by isotopic activity-based protein profiling-MudPIT assay; outline: as §1
[6] = target: Phosphatidylserine lipase ABHD16A (Homo sapiens) (UniProt O95870); assay: Inhibition of BAT5 binding to FP-biotin in [12C][14N]-lysine, arginine and [13C6][15N2]-lysine, arginine labeled HEK293T cells at 20 uM after 1 hr by isotopic activity-based protein profiling-MudPIT assay; outline: as §1
[7] = target: Neutral cholesterol ester hydrolase 1 (Homo sapiens) (UniProt Q6PIU2); assay: Inhibition of AADACL1 binding to FP-biotin in [12C][14N]-lysine, arginine and [13C6][15N2]-lysine, arginine labeled HEK293T cells at 20 uM after 1 hr by isotopic activity-based protein profiling-MudPIT assay; outline: as §1
[8] = target: Dipeptidyl peptidase 8 (Homo sapiens) (UniProt Q6V1X1); assay: Inhibition of DPP8 binding to FP-biotin in [12C][14N]-lysine, arginine and [13C6][15N2]-lysine, arginine labeled HEK293T cells at 20 uM after 1 hr by isotopic activity-based protein profiling-MudPIT assay; outline: as §1
[9] = target: Alpha/beta hydrolase domain-containing protein 17B (Homo sapiens) (UniProt Q5VST6); assay: Inhibition of FAM108B1 binding to FP-biotin in [12C][14N]-lysine, arginine and [13C6][15N2]-lysine, arginine labeled HEK293T cells at 20 uM after 1 hr by isotopic activity-based protein profiling-MudPIT assay; outline: as §1
[10] = target: Acylamino-acid-releasing enzyme (Homo sapiens) (UniProt P13798); assay: Inhibition of APEH binding to FP-biotin in [12C][14N]-lysine, arginine and [13C6][15N2]-lysine, arginine labeled HEK293T cells at 20 uM after 1 hr by isotopic activity-based protein profiling-MudPIT assay; outline: as §1
Acylamino-acid-releasing enzyme (Homo sapiens), sequence (P13798 whole entry): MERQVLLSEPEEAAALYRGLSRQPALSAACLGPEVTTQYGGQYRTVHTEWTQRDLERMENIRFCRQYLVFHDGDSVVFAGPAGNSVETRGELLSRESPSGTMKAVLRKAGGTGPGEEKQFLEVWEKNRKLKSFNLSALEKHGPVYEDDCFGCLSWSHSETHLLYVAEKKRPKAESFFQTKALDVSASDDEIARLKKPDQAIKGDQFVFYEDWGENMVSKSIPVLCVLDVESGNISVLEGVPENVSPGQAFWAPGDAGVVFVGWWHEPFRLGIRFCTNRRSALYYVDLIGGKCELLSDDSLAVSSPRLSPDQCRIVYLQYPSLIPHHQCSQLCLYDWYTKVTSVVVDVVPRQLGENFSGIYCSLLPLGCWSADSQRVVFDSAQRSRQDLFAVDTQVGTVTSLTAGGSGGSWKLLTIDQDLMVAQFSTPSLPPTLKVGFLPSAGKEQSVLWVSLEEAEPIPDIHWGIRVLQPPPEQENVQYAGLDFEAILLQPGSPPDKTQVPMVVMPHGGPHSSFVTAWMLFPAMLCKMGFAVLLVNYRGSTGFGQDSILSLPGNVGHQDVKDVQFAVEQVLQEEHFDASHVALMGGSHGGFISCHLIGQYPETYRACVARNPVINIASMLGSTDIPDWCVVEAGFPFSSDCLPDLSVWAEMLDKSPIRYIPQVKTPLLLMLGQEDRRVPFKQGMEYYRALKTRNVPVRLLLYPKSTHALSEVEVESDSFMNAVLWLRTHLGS

[11] = target: Lysosomal Pro-X carboxypeptidase (Homo sapiens) (UniProt P42785); assay: Inhibition of PRCP binding to FP-biotin in[12C][14N]-lysine, arginine and [13C6][15N2]-lysine, arginine labeled HEK293T cells at 20 uM after 1 hr by isotopic activity-based protein profiling-MudPIT assay; outline: as §1
Lysosomal Pro-X carboxypeptidase (Homo sapiens), sequence (P42785 whole entry): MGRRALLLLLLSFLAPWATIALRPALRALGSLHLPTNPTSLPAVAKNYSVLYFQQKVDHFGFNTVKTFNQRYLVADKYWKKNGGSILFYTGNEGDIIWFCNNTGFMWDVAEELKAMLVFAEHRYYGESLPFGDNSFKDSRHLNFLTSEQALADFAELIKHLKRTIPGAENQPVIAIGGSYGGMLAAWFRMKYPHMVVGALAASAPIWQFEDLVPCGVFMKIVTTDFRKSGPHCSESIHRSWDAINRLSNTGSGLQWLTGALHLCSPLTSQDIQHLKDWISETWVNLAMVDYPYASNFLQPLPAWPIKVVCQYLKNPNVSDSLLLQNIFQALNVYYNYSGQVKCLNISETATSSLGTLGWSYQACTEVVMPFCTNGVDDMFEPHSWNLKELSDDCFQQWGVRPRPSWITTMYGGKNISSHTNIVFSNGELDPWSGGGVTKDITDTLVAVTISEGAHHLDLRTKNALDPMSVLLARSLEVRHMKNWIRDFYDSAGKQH

[12] = target: Prolyl endopeptidase (Homo sapiens) (UniProt P48147); assay: Inhibition of PREP binding to FP-biotin in [12C][14N]-lysine, arginine and [13C6][15N2]-lysine, arginine labeled HEK293T cells at 20 uM after 1 hr by isotopic activity-based protein profiling-MudPIT assay; outline: as §1
[13] = target: Fatty acid synthase (Homo sapiens) (UniProt P49327); assay: Inhibition of FASN binding to FP-biotin in [12C][14N]-lysine, arginine and [13C6][15N2]-lysine, arginine labeled HEK293T cells at 20 uM after 1 hr by isotopic activity-based protein profiling-MudPIT assay; outline: as §1
[14] = target: Acyl-protein thioesterase 1 (Homo sapiens) (UniProt O75608); assay: Inhibition of LYPLA1 binding to FP-biotin in [12C][14N]-lysine, arginine and [13C6][15N2]-lysine, arginine labeled HEK293T cells at 20 uM after 1 hr by isotopic activity-based protein profiling-MudPIT assay; outline: as §1
Acyl-protein thioesterase 1 (Homo sapiens), sequence (O75608 whole entry): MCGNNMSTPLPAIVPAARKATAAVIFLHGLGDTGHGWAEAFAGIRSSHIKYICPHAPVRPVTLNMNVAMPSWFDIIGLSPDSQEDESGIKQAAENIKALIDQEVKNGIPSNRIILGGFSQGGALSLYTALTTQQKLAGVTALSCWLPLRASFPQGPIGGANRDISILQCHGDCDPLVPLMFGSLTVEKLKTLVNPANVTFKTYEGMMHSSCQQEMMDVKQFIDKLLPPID

[15] = target: Lysosomal phospholipase A and acyltransferase (Homo sapiens) (UniProt Q8NCC3); assay: Inhibition of LYPLA3 binding to FP-biotin in [12C][14N]-lysine, arginine and [13C6][15N2]-lysine, arginine labeled HEK293T cells at 20 uM after 1 hr by isotopic activity-based protein profiling-MudPIT assay; outline: as §1
Lysosomal phospholipase A and acyltransferase (Homo sapiens), sequence (Q8NCC3 whole entry): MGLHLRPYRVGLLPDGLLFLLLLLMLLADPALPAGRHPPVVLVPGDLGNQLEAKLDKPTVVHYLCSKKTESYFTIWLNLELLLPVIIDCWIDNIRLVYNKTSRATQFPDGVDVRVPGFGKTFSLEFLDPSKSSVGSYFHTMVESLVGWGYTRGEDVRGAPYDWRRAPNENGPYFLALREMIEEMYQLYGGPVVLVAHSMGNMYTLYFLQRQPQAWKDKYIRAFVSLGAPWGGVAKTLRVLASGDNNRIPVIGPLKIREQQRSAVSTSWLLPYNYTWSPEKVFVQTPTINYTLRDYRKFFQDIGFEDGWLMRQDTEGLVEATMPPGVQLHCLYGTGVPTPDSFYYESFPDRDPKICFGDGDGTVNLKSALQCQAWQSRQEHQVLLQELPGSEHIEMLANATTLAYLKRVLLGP

[16] = target: Acyl-coenzyme A thioesterase 2, mitochondrial (Homo sapiens) (UniProt P49753); assay: Inhibition of ACOT2 binding to FP-biotin in [12C][14N]-lysine, arginine and [13C6][15N2]-lysine, arginine labeled HEK293T cells at 20 uM after 1 hr by isotopic activity-based protein profiling-MudPIT assay; outline: as §1
Acyl-coenzyme A thioesterase 2, mitochondrial (Homo sapiens), sequence (P49753 whole entry): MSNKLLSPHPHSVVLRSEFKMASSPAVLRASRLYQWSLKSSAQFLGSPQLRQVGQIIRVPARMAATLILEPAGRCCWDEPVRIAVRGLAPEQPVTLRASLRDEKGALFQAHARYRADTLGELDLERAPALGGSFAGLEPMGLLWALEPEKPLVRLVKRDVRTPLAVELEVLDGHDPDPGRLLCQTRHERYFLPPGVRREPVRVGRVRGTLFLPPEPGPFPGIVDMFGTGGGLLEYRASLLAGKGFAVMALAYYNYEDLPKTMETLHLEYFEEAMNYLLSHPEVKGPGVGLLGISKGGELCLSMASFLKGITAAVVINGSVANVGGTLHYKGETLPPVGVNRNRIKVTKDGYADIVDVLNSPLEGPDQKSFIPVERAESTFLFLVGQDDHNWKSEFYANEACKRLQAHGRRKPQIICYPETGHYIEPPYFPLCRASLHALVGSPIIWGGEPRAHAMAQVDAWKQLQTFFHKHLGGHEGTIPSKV

[17] = target: Acyl-coenzyme A thioesterase 1 (Homo sapiens) (UniProt Q86TX2); assay: Inhibition of ACOT1 binding to FP-biotin in [12C][14N]-lysine, arginine and [13C6][15N2]-lysine, arginine labeled HEK293T cells at 20 uM after 1 hr by isotopic activity-based protein profiling-MudPIT assay; outline: as §1
Acyl-coenzyme A thioesterase 1 (Homo sapiens), sequence (Q86TX2 whole entry): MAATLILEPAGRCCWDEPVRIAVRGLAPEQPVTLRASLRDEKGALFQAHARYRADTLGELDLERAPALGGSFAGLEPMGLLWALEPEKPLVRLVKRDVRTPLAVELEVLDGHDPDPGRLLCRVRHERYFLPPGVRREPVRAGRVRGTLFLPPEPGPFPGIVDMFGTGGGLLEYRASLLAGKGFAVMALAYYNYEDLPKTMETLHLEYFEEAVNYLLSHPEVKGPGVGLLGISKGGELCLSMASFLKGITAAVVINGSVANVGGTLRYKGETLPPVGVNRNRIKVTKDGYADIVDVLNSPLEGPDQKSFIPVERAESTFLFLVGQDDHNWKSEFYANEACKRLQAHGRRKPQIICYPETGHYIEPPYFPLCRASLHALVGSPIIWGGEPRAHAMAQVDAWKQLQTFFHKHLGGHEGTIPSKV

[18] = target: Lysosomal thioesterase PPT2 (Homo sapiens) (UniProt Q9UMR5); assay: Inhibition of PPT2 binding to FP-biotin in [12C][14N]-lysine, arginine and [13C6][15N2]-lysine, arginine labeled HEK293T cells at 20 uM after 1 hr by isotopic activity-based protein profiling-MudPIT assay; outline: as §1
[19] = target: Diacylglycerol lipase-beta (Homo sapiens) (UniProt Q8NCG7); assay: Inhibition of DAGLB binding to FP-biotin in [12C][14N]-lysine, arginine and [13C6][15N2]-lysine, arginine labeled HEK293T cells at 20 uM after 1 hr by isotopic activity-based protein profiling-MudPIT assay; outline: as §1
Diacylglycerol lipase-beta (Homo sapiens), sequence (Q8NCG7 whole entry): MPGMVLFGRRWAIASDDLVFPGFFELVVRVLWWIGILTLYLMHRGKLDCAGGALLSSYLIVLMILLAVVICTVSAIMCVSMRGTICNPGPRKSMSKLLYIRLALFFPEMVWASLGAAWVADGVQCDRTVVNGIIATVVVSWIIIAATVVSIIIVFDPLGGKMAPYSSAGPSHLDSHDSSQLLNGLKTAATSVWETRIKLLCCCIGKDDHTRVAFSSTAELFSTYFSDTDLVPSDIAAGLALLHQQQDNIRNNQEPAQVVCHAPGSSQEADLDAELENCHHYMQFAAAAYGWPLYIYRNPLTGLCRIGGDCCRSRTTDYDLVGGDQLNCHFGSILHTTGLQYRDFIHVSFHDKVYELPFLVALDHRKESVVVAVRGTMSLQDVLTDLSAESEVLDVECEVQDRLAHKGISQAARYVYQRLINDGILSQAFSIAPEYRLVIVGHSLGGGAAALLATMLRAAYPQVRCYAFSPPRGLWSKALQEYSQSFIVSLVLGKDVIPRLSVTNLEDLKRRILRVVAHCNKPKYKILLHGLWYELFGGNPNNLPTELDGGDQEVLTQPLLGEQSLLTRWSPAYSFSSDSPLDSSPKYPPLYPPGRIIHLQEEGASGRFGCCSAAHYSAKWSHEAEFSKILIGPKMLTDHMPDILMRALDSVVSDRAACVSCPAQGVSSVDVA

Measured: inhibition

N#C/C(=C\c1cccn1S(=O)(=O)c1cccc([N+](=O)[O-])c1)S(=O)(=O)c1ccc(F)cc1
inactive: all assays above
